In brackets after ≈: the same amount, converted by molar mass.
Key:
Assay type in all cases: functional
Staphylococcus aureus [1] = experiment: Antibacterial activity against Staphylococcus aureus at 200 ug after 24 hrs by agar disc-diffusion method; conditions: read-out: IZ
Procedure, shortened: (§1)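 Agar disc diffusion on nutrient agar with bacterial strains from NCIM, Pune. Sterile 6 mm filter-paper discs were wetted with compound in DMSO and placed on plates already inoculated with each organism. Plates were incubated at 37 °C, and the diameter of the growth-inhibition zone was measured after 24 h.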

Escherichia coli [2] = experiment: Antibacterial activity against Escherichia coli at 100 ug after 24 hrs by agar disc-diffusion method; conditions: read-out: IZ; procedure, shortened: as §1
Fusarium solani [3] = experiment: Antifungal activity against Fusarium solani at 100 ug after 48 hrs by agar disc-diffusion method; conditions: read-out: IZ
Procedure, shortened: (§2)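 Fungal strains from NCIM, Pune, were tested by disc diffusion on nutrient agar. Sterile 6 mm paper discs moistened with the compound solution in DMSO were placed on plates pre-inoculated with each fungus. Plates were incubated at 37 °C, and the inhibition-zone diameter was read after 48 h.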

Aspergillus niger [4] = experiment: Antifungal activity against Aspergillus niger at 200 ug after 48 hrs by agar disc-diffusion method; conditions: read-out: IZ; procedure, shortened: as §2
Klebsiella pneumoniae [5] = experiment: Antibacterial activity against Klebsiella pneumoniae at 200 ug after 24 hrs by agar disc-diffusion method; conditions: read-out: IZ; procedure, shortened: as §1
Klebsiella pneumoniae [6] = experiment: Antibacterial activity against Klebsiella pneumoniae at 100 ug after 24 hrs by agar disc-diffusion method; conditions: read-out: IZ; procedure, shortened: as §1
Bacillus subtilis [7] = experiment: Antibacterial activity against Bacillus subtilis at 100 ug after 24 hrs by agar disc-diffusion method; conditions: read-out: IZ; procedure, shortened: as §1
Fusarium solani [8] = experiment: Antifungal activity against Fusarium solani at 200 ug after 48 hrs by agar disc-diffusion method; conditions: read-out: IZ; procedure, shortened: as §2
Curvularia lunata [9] = experiment: Antifungal activity against Curvularia lunata at 200 ug after 48 hrs by agar disc-diffusion method; conditions: read-out: IZ; procedure, shortened: as §2
Curvularia lunata [10] = experiment: Antifungal activity against Curvularia lunata at 100 ug after 48 hrs by agar disc-diffusion method; conditions: read-out: IZ; procedure, shortened: as §2
Bacillus subtilis [11] = experiment: Antibacterial activity against Bacillus subtilis at 200 ug after 24 hrs by agar disc-diffusion method; conditions: read-out: IZ; procedure, shortened: as §1
Escherichia coli [12] = experiment: Antibacterial activity against Escherichia coli at 200 ug after 24 hrs by agar disc-diffusion method; conditions: read-out: IZ; procedure, shortened: as §1
Aspergillus niger [13] = experiment: Antifungal activity against Aspergillus niger at 100 ug after 48 hrs by agar disc-diffusion method; conditions: read-out: IZ; procedure, shortened: as §2
Staphylococcus aureus [14] = experiment: Antibacterial activity against Staphylococcus aureus at 100 ug after 24 hrs by agar disc-diffusion method; conditions: read-out: IZ; procedure, shortened: as §1
Bacillus subtilis [15] = experiment: Antibacterial activity against Bacillus subtilis after 24 hrs by microdilution susceptibility method
Procedure, shortened: (§3)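 Microdilution susceptibility test on bacterial strains from NCIM, Pune. Microorganism suspensions were inoculated into wells containing the compound and incubated at 36 °C for 24 h. MIC was taken as the lowest concentration showing no turbidity, meaning complete inhibition of visible growth.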

Curvularia lunata [16] = experiment: Antifungal activity against Curvularia lunata after 48 hrs by microdilution susceptibility method
Procedure, shortened: (§4)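 Broth microdilution with fungi from NCIM, Pune. Fungal suspensions were added to wells containing the compound and incubated at 36 °C for 48 h. MIC was recorded as the lowest concentration with no turbidity, that is, no visible growth.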

Staphylococcus aureus [17] = experiment: Antibacterial activity against Staphylococcus aureus after 24 hrs by microdilution susceptibility method; procedure, shortened: as §3
Fusarium solani [18] = experiment: Antifungal activity against Fusarium solani after 48 hrs by microdilution susceptibility method; procedure, shortened: as §4
Aspergillus niger [19] = experiment: Antifungal activity against Aspergillus niger after 48 hrs by microdilution susceptibility method; procedure, shortened: as §4
Escherichia coli [20] = experiment: Antibacterial activity against Escherichia coli after 24 hrs by microdilution susceptibility method; procedure, shortened: as §3
Klebsiella pneumoniae [21] = experiment: Antibacterial activity against Klebsiella pneumoniae after 24 hrs by microdilution susceptibility method; procedure, shortened: as §3

Compound	zone of inhibition at 200 µg/disc (Staphylococcus aureus [1]) [mm]	zone of inhibition at 100 µg/disc (Escherichia coli [2]) [mm]	zone of inhibition at 100 µg/disc (Fusarium solani [3]) [mm]	zone of inhibition at 200 µg/disc (Aspergillus niger [4]) [mm]	zone of inhibition at 200 µg/disc (Klebsiella pneumoniae [5]) [mm]	zone of inhibition at 100 µg/disc (Klebsiella pneumoniae [6]) [mm]	zone of inhibition at 100 µg/disc (Bacillus subtilis [7]) [mm]	zone of inhibition at 200 µg/disc (Fusarium solani [8]) [mm]	zone of inhibition at 200 µg/disc (Curvularia lunata [9]) [mm]	zone of inhibition at 100 µg/disc (Curvularia lunata [10]) [mm]	zone of inhibition at 200 µg/disc (Bacillus subtilis [11]) [mm]	zone of inhibition at 200 µg/disc (Escherichia coli [12]) [mm]	zone of inhibition at 100 µg/disc (Aspergillus niger [13]) [mm]	zone of inhibition at 100 µg/disc (Staphylococcus aureus [14]) [mm]	MIC (Bacillus subtilis [15]) [µg/mL]	MIC (Curvularia lunata [16]) [µg/mL]	MIC (Staphylococcus aureus [17]) [µg/mL]	MIC (Fusarium solani [18]) [µg/mL]	MIC (Aspergillus niger [19]) [µg/mL]	MIC (Escherichia coli [20]) [µg/mL]	further results
Cc1ccc([C@H]2CNN=C2S(=O)(=O)Cc2nnc(S)n2N)cc1	28	24	32	38	24	22	27	37	39	34	29	26	35	25	–	–	–	–	–	–	–
O=S(=O)(Cc1nnc(S)s1)C1=NNC[C@@H]1c1ccccc1	21	15	22	28	20	17	20	24	29	26	23	20	25	18	–	–	–	–	–	–	–
O=S(=O)(Cc1nnc(S)o1)C1=NNC[C@@H]1c1ccccc1	16	15	17	21	16	14	13	19	22	17	15	18	16	14	–	–	–	–	–	–	–
Cc1ccc([C@H]2CNN=C2S(=O)(=O)Cc2nnc(S)o2)cc1	15	12	16	21	12	10	13	20	18	16	16	14	17	12	–	–	–	–	–	–	–
Nn1c(S)nnc1CS(=O)(=O)C1=NNC[C@@H]1c1ccc(Cl)cc1	35	23	40	40	28	26	34	43	42	39	36	25	36	32	12.5 (≈ 33.5 µM)	12.5 (≈ 33.5 µM)	12.5 (≈ 33.5 µM)	25 (≈ 67 µM)	25 (≈ 67 µM)	50 (≈ 134 µM)	MIC (Klebsiella pneumoniae [21]): 50 µg/mL (≈ 134 µM)
O=S(=O)(Cc1nnc(S)o1)C1=NNC[C@@H]1c1ccc(Cl)cc1	17	11	15	18	14	11	15	18	19	16	18	13	14	13	–	–	–	–	–	–	–
Cc1ccc([C@H]2CNN=C2S(=O)(=O)Cc2nnc(S)s2)cc1	17	18	24	24	19	16	16	26	23	20	19	21	22	14	–	–	–	–	–	–	–
O=S(=O)(Cc1nnc(S)s1)C1=NNC[C@@H]1c1ccc(Cl)cc1	29	22	28	29	26	24	28	31	26	23	31	27	26	25	200 (≈ 533 µM)	100 (≈ 267 µM)	100 (≈ 267 µM)	100 (≈ 267 µM)	200 (≈ 533 µM)	200 (≈ 533 µM)	MIC (Klebsiella pneumoniae [21]): 200 µg/mL (≈ 533 µM)
Nn1c(S)nnc1CS(=O)(=O)C1=NNC[C@@H]1c1ccccc1	30	22	39	39	24	21	31	44	41	37	33	25	36	28	25 (≈ 73.9 µM)	100 (≈ 295 µM)	25 (≈ 73.9 µM)	100 (≈ 295 µM)	100 (≈ 295 µM)	50 (≈ 148 µM)	MIC (Klebsiella pneumoniae [21]): 100 µg/mL (≈ 295 µM)
O=C(N[C@H](CO)[C@H](O)c1ccc([N+](=O)[O-])cc1)C(Cl)Cl [CHLORAMPHENICOL]	39	40	–	–	45	42	38	–	–	–	41	44	–	35	6.25 (≈ 19.3 µM)	–	6.25 (≈ 19.3 µM)	–	–	6.25 (≈ 19.3 µM)	MIC (Klebsiella pneumoniae [21]): 12.5 µg/mL (≈ 38.7 µM)
CC(=O)N1CCN(c2ccc(OCC3COC(Cn4ccnc4)(c4ccc(Cl)cc4Cl)O3)cc2)CC1 (stereo not drawn) [KETOCONAZOLE]	–	–	38	39	–	–	–	42	44	41	–	–	36	–	–	6.25 (≈ 11.8 µM)	–	12.5 (≈ 23.5 µM)	6.25 (≈ 11.8 µM)	–	–

Source: ChEMBL document CHEMBL1156668, “Synthesis and antimicrobial activity of novel sulfone-linked bis heterocycles” (2008)
